Results from ChEMBL document CHEMBL4765448, “Multiple biological active 4-aminopyrazoles containing trifluoromethyl and their 4-nitroso-precursors: Synthesis and evaluation” (Eur J Med Chem, 2020).
In brackets after ≈: the same amount, converted by molar mass. Activity calls are given as the source filed them. No cut-off for these calls is given here.

test system: Neisseria gonorrhoeae; assay: Antibacterial activity against Neisseria gonorrhoeae; format: functional; conditions: not given

| Compound | MIC [µg/mL] |
| --- | --- |
| Cn1nc(C(F)(F)F)c(N=O)c1-c1ccccc1 | 62.5 (≈ 245 µM) |

test system: Escherichia coli; assay: Antibacterial activity against Escherichia coli; format: functional; conditions: not given

| Compound | MIC [µg/mL] |
| --- | --- |
| Cn1nc(C(F)(F)F)c(N=O)c1-c1ccccc1 | > 500 |

test system: Klebsiella pneumoniae; assay: Antibacterial activity against Klebsiella pneumoniae; format: functional; conditions: not given

| Compound | MIC [µg/mL] |
| --- | --- |
| Cn1nc(C(F)(F)F)c(N=O)c1-c1ccccc1 | > 500 |

test system: Citrobacter braakii; assay: Antibacterial activity against Citrobacter braakii; format: functional; conditions: not given

| Compound | MIC [µg/mL] |
| --- | --- |
| Cn1nc(C(F)(F)F)c(N=O)c1-c1ccccc1 | > 500 |

test system: Proteus vulgaris; assay: Antibacterial activity against Proteus vulgaris; format: functional; conditions: not given

| Compound | MIC [µg/mL] |
| --- | --- |
| Cn1nc(C(F)(F)F)c(N=O)c1-c1ccccc1 | > 500 |

test system: Serratia marcescens; assay: Antibacterial activity against Serratia marcescens; format: functional; conditions: not given

| Compound | MIC [µg/mL] |
| --- | --- |
| Cn1nc(C(F)(F)F)c(N=O)c1-c1ccccc1 | > 500 |

test system: Shigella flexneri; assay: Antibacterial activity against Shigella flexneri; format: functional; conditions: not given

| Compound | MIC [µg/mL] |
| --- | --- |
| Cn1nc(C(F)(F)F)c(N=O)c1-c1ccccc1 | > 500 |

test system: Pseudomonas aeruginosa; assay: Antibacterial activity against Pseudomonas aeruginosa; format: functional; conditions: not given

| Compound | MIC [µg/mL] |
| --- | --- |
| Cn1nc(C(F)(F)F)c(N=O)c1-c1ccccc1 | > 500 |

test system: Streptococcus pyogenes; assay: Antibacterial activity against Streptococcus pyogenes; format: functional; conditions: not given

| Compound | MIC [µg/mL] |
| --- | --- |
| Cn1nc(C(F)(F)F)c(N=O)c1-c1ccccc1 | > 500 |

test system: Staphylococcus aureus; assay: Antibacterial activity against Staphylococcus aureus; format: functional; conditions: not given

| Compound | MIC [µg/mL] |
| --- | --- |
| Cn1nc(C(F)(F)F)c(N=O)c1-c1ccccc1 | > 500 |

test system: Trichophyton rubrum; assay: Antifungal activity against Trichophyton rubrum; format: functional; conditions: not given

| Compound | MIC [µg/mL] |
| --- | --- |
| Cn1nc(C(F)(F)F)c(N=O)c1-c1ccccc1 | 12.5 (≈ 49 µM) |

test system: Nannizzia gypsea; assay: Antifungal activity against Trichophyton gypseum; format: functional; conditions: not given

| Compound | MIC [µg/mL] |
| --- | --- |
| Cn1nc(C(F)(F)F)c(N=O)c1-c1ccccc1 | 25 (≈ 98 µM) |

test system: Trichophyton tonsurans; assay: Antifungal activity against Trichophyton tonsurans; format: functional; conditions: not given

| Compound | MIC [µg/mL] |
| --- | --- |
| Cn1nc(C(F)(F)F)c(N=O)c1-c1ccccc1 | 3.12 (≈ 12.2 µM) |

test system: Trichophyton violaceum; assay: Antifungal activity against Trichophyton violaceum; format: functional; conditions: not given

| Compound | MIC [µg/mL] |
| --- | --- |
| Cn1nc(C(F)(F)F)c(N=O)c1-c1ccccc1 | 6.25 (≈ 24.5 µM) |

test system: Trichophyton interdigitale; assay: Antifungal activity against Trichophyton mentagrophytes var. interdigitale; format: functional; conditions: not given

| Compound | MIC [µg/mL] |
| --- | --- |
| Cn1nc(C(F)(F)F)c(N=O)c1-c1ccccc1 | 12.5 (≈ 49 µM) |

test system: Epidermophyton floccosum; assay: Antifungal activity against Epidermophyton floccosum; format: functional; conditions: not given

| Compound | MIC [µg/mL] |
| --- | --- |
| Cn1nc(C(F)(F)F)c(N=O)c1-c1ccccc1 | 0.38 (≈ 1.49 µM) |

test system: Microsporum canis; assay: Antifungal activity against Microsporum canis; format: functional; conditions: not given

| Compound | MIC [µg/mL] |
| --- | --- |
| Cn1nc(C(F)(F)F)c(N=O)c1-c1ccccc1 | 100 (≈ 392 µM) |

test system: Candida albicans; assay: Antifungal activity against Candida albicans; format: functional; conditions: not given

| Compound | MIC |
| --- | --- |
| Cn1nc(C(F)(F)F)c(N=O)c1-c1ccccc1 | inactive |

test system: not listed separately; assay: Drug metabolism assessed as nitric oxide release in presence of rat plasma by Griess reagent based assay; format: cell-free; conditions: not given

| Compound | Drug metabolism |
| --- | --- |
| Cn1nc(C(F)(F)F)c(N=O)c1-c1ccccc1 | Metabolite detected |

test system: not listed separately; assay: Drug metabolism assessed as nitric oxide release in absence of rat plasma by Griess reagent based assay; format: cell-free; conditions: not given

| Compound | Drug metabolism |
| --- | --- |
| O=[N+]([O-])O[C@H]1CO[C@H]2[C@@H]1OC[C@H]2O[N+](=O)[O-] | Metabolite detected |
| Cn1nc(C(F)(F)F)c(N=O)c1-c1ccccc1 | Metabolite not detected |

test system: not listed separately; assay: Antioxidant activity assessed as trolox equivalent of ABTS radical scavenging activity measured after 1 hr by UV-vis spectrophotometric method; format: functional; conditions: not given
Outline: (§1)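 ABTS cation-radical decolorization was read spectrophotometrically as the fall in absorbance after 1 h. Trolox was the reference. TEAC was taken as the ratio of concentration-response slopes, test/Trolox, and IC50 was also derived. Data are mean ± SEM, n = 3.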

| Compound | Activity [equiv] |
| --- | --- |
| CS(=O)(=O)c1ccc(N2N=C(c3ccccc3)/C(=N\O)C2(O)C(F)(F)F)cc1 (stereo not drawn) | 0.16 |
| Cn1nc(C(F)(F)F)c(N=O)c1-c1ccccc1 | 0.01 |

test system: not listed separately; assay: Antioxidant activity assessed as ABTS radical scavenging activity measured after 1 hr by UV-vis spectrophotometric method; format: functional; conditions: not given; outline: as §1

| Compound | IC50 [µM] |
| --- | --- |
| CS(=O)(=O)c1ccc(N2N=C(c3ccccc3)/C(=N\O)C2(O)C(F)(F)F)cc1 (stereo not drawn) | 169 |

test system: not listed separately; assay: Antioxidant activity assessed as AAPH scavenging activity by measuring residual fluorescence at 10 uM measured at 1 min interval for 30 mins by ORAC fluorescein assay relative to control; format: functional; conditions: not given
Outline: (§2)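 ORAC-FL assay with fluorescein as the probe and AAPH as the peroxyl radical generator. The loss of fluorescence over time was followed, and the result is given as % fluorescence restored at 10 and 50 µM. Each value is the mean of two independent experiments.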

| Compound | Activity [%] |
| --- | --- |
| CS(=O)(=O)c1ccc(N2N=C(c3ccccc3)/C(=N\O)C2(O)C(F)(F)F)cc1 (stereo not drawn) | 30.6 |
| Cn1nc(C(F)(F)F)c(N=O)c1-c1ccccc1 | 3 |

test system: not listed separately; assay: Antioxidant activity assessed as AAPH scavenging activity by measuring residual fluorescence at 50 uM measured at 1 min interval for 30 mins by ORAC fluorescein assay relative to control; format: functional; conditions: not given; outline: as §2

| Compound | Activity [%] |
| --- | --- |
| CS(=O)(=O)c1ccc(N2N=C(c3ccccc3)/C(=N\O)C2(O)C(F)(F)F)cc1 (stereo not drawn) | 49.1 |
| Cn1nc(C(F)(F)F)c(N=O)c1-c1ccccc1 | 16.1 |

test system: Erythrocyte; assay: Antioxidant activity in human erythrocytes assessed as protection against AAPH-induced hemolysis at 50 uM preincubated for 20 mins followed by AAPH addition and measured after 2 hrs by spectrophotometric method relative to control; format: functional; conditions: time 140 min, 2.333 h
Outline: (§3)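 Erythrocyte hemolysis assay with AAPH as the free-radical initiator, testing 50 and 400 µM. Results are expressed as relative protection of membranes against oxidative damage, each the mean of two independent experiments.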

| Compound | fold change (FC) |
| --- | --- |
| CS(=O)(=O)c1ccc(N2N=C(c3ccccc3)/C(=N\O)C2(O)C(F)(F)F)cc1 (stereo not drawn) | 1.03 |
| Cn1nc(C(F)(F)F)c(N=O)c1-c1ccccc1 | 1 |

test system: Erythrocyte; assay: Antioxidant activity in human erythrocytes assessed as protection against AAPH-induced hemolysis at 400 uM preincubated for 20 mins followed by AAPH addition and measured after 2 hrs by spectrophotometric method relative to control; format: functional; conditions: time 140 min, 2.333 h; outline: as §3

| Compound | fold change (FC) |
| --- | --- |
| CS(=O)(=O)c1ccc(N2N=C(c3ccccc3)/C(=N\O)C2(O)C(F)(F)F)cc1 (stereo not drawn) | 1.14 |
| Cn1nc(C(F)(F)F)c(N=O)c1-c1ccccc1 | 1.02 |

test system: HeLa; assay: Cytotoxicity against human HeLa cells; format: functional, cell-based; conditions: not given

| Compound | Activity |
| --- | --- |
| Cn1nc(C(F)(F)F)c(N=O)c1-c1ccccc1 | Dose-dependent effect |

same assay, conditions: Homo sapiens, HeLa; read-out: IC50

| Compound | IC50 [µM] |
| --- | --- |
| Cn1nc(C(F)(F)F)c(N=O)c1-c1ccccc1 | 63.9 |

test system: NHDF; assay: Cytotoxicity against HDF cells; format: cell-based, Homo sapiens; conditions: Homo sapiens, NHDF; read-out: IC50

| Compound | IC50 [µM] |
| --- | --- |
| Cn1nc(C(F)(F)F)c(N=O)c1-c1ccccc1 | 49.5 |

test system: not listed separately; assay: Selectivity index, ratio of IC50 for HDF cells to IC50 for human HeLa cells; format: toxicity; conditions: HDF cells versus HeLa cells, read-out: Ratio IC50

| Compound | selectivity ratio |
| --- | --- |
| Cn1nc(C(F)(F)F)c(N=O)c1-c1ccccc1 | 0.77 |

test system: Rattus norvegicus; assay: Antiinflammatory activity in rat model of carrageenan-induced paw edema assessed as inhibition of hind paw swelling at 15 mg/kg, ip measured after 1 hr relative to control; format: functional; conditions: not given

| Compound | inhibition |
| --- | --- |
| CS(=O)(=O)c1ccc(N2N=C(c3ccccc3)/C(=N\O)C2(O)C(F)(F)F)cc1 (stereo not drawn) | inactive |
| Cn1nc(C(F)(F)F)c(N=O)c1-c1ccccc1 | inactive |

test system: Rattus norvegicus; assay: Antiinflammatory activity in rat model of carrageenan-induced paw edema assessed as inhibition of hind paw swelling at 15 mg/kg, ip measured after 3 hrs relative to control; format: functional; conditions: not given

| Compound | inhibition |
| --- | --- |
| CS(=O)(=O)c1ccc(N2N=C(c3ccccc3)/C(=N\O)C2(O)C(F)(F)F)cc1 (stereo not drawn) | inactive |
| Cn1nc(C(F)(F)F)c(N=O)c1-c1ccccc1 | inactive |

test system: Rattus norvegicus; assay: Analgesic activity in rat assessed as prolongation of latency period at 15 mg/kg, ip measured after 1 hr by hot-plate test relative to control; format: functional; conditions: not given
Outline: (§4)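 Hot-plate test in rats. Compounds were given by intraperitoneal injection. Latency was read at 1 h and, for some compounds, also at 2 h after dosing. Results are expressed as % prolongation of the latent period versus vehicle-treated control. Significance was given as p-values.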

| Compound | Activity [%] |
| --- | --- |
| CS(=O)(=O)c1ccc(N2N=C(c3ccccc3)/C(=N\O)C2(O)C(F)(F)F)cc1 (stereo not drawn) | 53.7 |
| Cn1nc(C(F)(F)F)c(N=O)c1-c1ccccc1 | 80.2 |

test system: Rattus norvegicus; assay: Analgesic activity in rat assessed as prolongation of latency period at 15 mg/kg, ip measured after 2 hrs by hot-plate test relative to control; format: functional; conditions: not given; outline: as §4

| Compound | Activity [%] |
| --- | --- |
| CS(=O)(=O)c1ccc(N2N=C(c3ccccc3)/C(=N\O)C2(O)C(F)(F)F)cc1 (stereo not drawn) | 44.3 |

test system: Rattus norvegicus; assay: Antiinflammatory activity in rat model of carrageenan-induced paw edema assessed as inhibition of hind paw swelling at 15 mg/kg, ip measured after 5 hrs; format: functional, organism-based; conditions: not given

| Compound | Activity |
| --- | --- |
| CS(=O)(=O)c1ccc(N2N=C(c3ccccc3)/C(=N\O)C2(O)C(F)(F)F)cc1 (stereo not drawn) | Active |
| Cn1nc(C(F)(F)F)c(N=O)c1-c1ccccc1 | Active |

test system: not listed separately; assay: Acute toxicity in mouse at 150 mg/kg, ip administered as single dose; format: organism-based; conditions: in vivo
Outline: (§5)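 Mice, single intraperitoneal dose, following OECD Guideline for testing of chemicals; three mice per dose level; doses tested 10–300 mg/kg. Read-out is the number of survivors out of 3, used to estimate the expected LD50 range.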

| Compound | Activity |
| --- | --- |
| Cn1nc(C(F)(F)F)c(N=O)c1-c1ccccc1 | Non-Toxic |

test system: not listed separately; assay: Acute toxicity in mouse at 300 mg/kg, ip administered as single dose; format: organism-based; conditions: in vivo; outline: as §5

| Compound | Activity |
| --- | --- |
| CS(=O)(=O)c1ccc(N2N=C(c3ccccc3)/C(=N\O)C2(O)C(F)(F)F)cc1 (stereo not drawn) | Non-Toxic |

test system: not listed separately; assay: Acute toxicity in ip dosed mouse administered as single dose; format: organism-based; conditions: in vivo; outline: as §5

| Compound | LD50 [mg/kg] |
| --- | --- |
| CS(=O)(=O)c1ccc(N2N=C(c3ccccc3)/C(=N\O)C2(O)C(F)(F)F)cc1 (stereo not drawn) | > 300 |
